Common to all, as to type: functional
One assay has as its system Escherichia coli. In words: Antibacterial activity in vitro against Escherichia coli Vogel. The gist of the method:
(§1)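 Standard microtitration broth assay against a panel of 10 Gram-positive and Gram-negative organisms. MIC read in µg/mL and averaged over multiple experiments.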

A further assay relates to Enterobacter cloacae. In words: Minimum inhibitory concentration in vitro against Enterobacter cloacae MA 2646.
In another assay the test system is Enterococcus faecalis. In words: Minimum inhibitory concentration was evaluated in vitro against Enterococcus faecalis MGH-2. In outline:
as §1

A further assay relates to Klebsiella pneumoniae. In words: Minimum inhibitory concentration was evaluated in vitro against Klebsiella pneumoniae MGH2. In outline:
as §1

In the next assay the test system is Providencia rettgeri. Kind of assay: Minimum inhibitory concentration was evaluated in vitro against Providencia rettgeri M1771. The gist of the method:
as §1

The subject of a further assay is Pseudomonas aeruginosa. Kind of assay: Minimum inhibitory concentration was evaluated in vitro against Pseudomonas aeruginosa UI-18. In outline: as §1
The subject of assay [1] is Staphylococcus aureus. Kind of assay: Minimum inhibitory concentration was evaluated in vitro against Staphylococcus aureus H 228. In outline:
as §1

In assay [2] the test system is Staphylococcus aureus. Kind of assay: Minimum inhibitory concentration was evaluated in vitro against Staphylococcus aureus UC 76. In outline:
as §1

A further assay concerns Streptococcus pneumoniae. Kind of assay: Minimum inhibitory concentration was evaluated in vitro against Streptococcus pneumoniae SV-1. The gist of the method: as §1
For assay [3], the system named is Streptococcus pyogenes. In words: Antibacterial activity measured as mouse protection against Streptococcus pyogenes C 203 after subcutaneous administration. Particulars: Streptococcus pyogenes, C 203, sc; read-out: PD50.
In assay [4] the test system is Streptococcus pyogenes. In words: Minimum inhibitory concentration was evaluated in vitro against Streptococcus pyogenes C 203. The gist of the method:
as §1

For assay [5], the system named is Streptococcus pyogenes. In words: Compounds were evaluated in vivo for antibacterial activity for mouse protection against Streptococcus pyogenes C 203 after oral administration. As to conditions: Streptococcus pyogenes, C 203, po; read-out: PD50.
Setting [6] is: Escherichia coli, read-out: MIC.
Where [7] appears, read: Enterobacter cloacae, read-out: MIC.
Where [8] appears, read: Enterococcus faecalis, read-out: MIC.
The mark [9] stands for this setting: Klebsiella pneumoniae, read-out: MIC.
[10] abbreviates: Providencia rettgeri, read-out: MIC.
Setting [11] is: Pseudomonas aeruginosa, read-out: MIC.
Setting [12] is: Staphylococcus aureus, read-out: MIC.
Where [13] appears, read: Streptococcus pneumoniae, read-out: MIC.
The mark [14] stands for this setting: Streptococcus pyogenes, read-out: MIC.

≈ marks a conversion by molar mass, not a printed value.

Results on eight compounds are retold here after ChEMBL document CHEMBL1126988, “Quinolone antibacterials containing the new 7-[3-(1-aminoethyl)-1- pyrrolidinyl] side chain: the effects of the 1-aminoethyl moiety and its stereochemical configurations on potency and in vivo efficacy” (J Med Chem, 1993).

A word on the MIC: it is the lowest concentration that inhibits growth of the organism.

Turning to `COc1c(N2CC[C@@H]([C@H](C)N)C2)c(F)cc2c(=O)c(C(=O)O)cn(C3CC3)c12`, the MIC with Escherichia coli (setting [6]) was 0.4 µg/mL (≈ 1.03 µM); in the assay on Enterobacter cloacae (setting [7]), 0.8 µg/mL (≈ 2.05 µM); with Enterococcus faecalis (setting [8]) it was 0.05 µg/mL (≈ 0.128 µM); in the assay with Klebsiella pneumoniae (setting [9]) it was 0.4 µg/mL (≈ 1.03 µM); with Providencia rettgeri (setting [10]), 0.4 µg/mL (≈ 1.03 µM); with Pseudomonas aeruginosa (setting [11]) it was 1.6 µg/mL (≈ 4.11 µM). For the same compound, the minimum inhibitory concentration (MIC) is 0.05 µg/mL (≈ 0.128 µM) in the assay on Staphylococcus aureus [1] (setting [12]), 0.013 µg/mL (≈ 0.0334 µM) in the assay with Staphylococcus aureus [2] (setting [12]), 0.025 µg/mL (≈ 0.0642 µM) in the assay on Streptococcus pneumoniae (setting [13]) and 0.025 µg/mL (≈ 0.0642 µM) with Streptococcus pyogenes [4] (setting [14]). In addition, the ED50 in the assay on Streptococcus pyogenes [3] turned out to be 6 mg/kg.

For the compound `CCN[C@@H](C)[C@H]1CCN(c2cc3c(cc2F)c(=O)c(C(=O)O)cn3C2CC2)C1`, the MIC in the assay with Escherichia coli (setting [6]) is 0.4 µg/mL (≈ 1.03 µM); in the assay with Enterobacter cloacae (setting [7]) it was 0.4 µg/mL (≈ 1.03 µM); in the assay on Enterococcus faecalis (setting [8]), 0.8 µg/mL (≈ 2.06 µM); in the assay on Klebsiella pneumoniae (setting [9]), 0.8 µg/mL (≈ 2.06 µM); in the assay with Providencia rettgeri (setting [10]), 1.6 µg/mL (≈ 4.13 µM); in the assay on Pseudomonas aeruginosa (setting [11]) it was 12.5 µg/mL (≈ 32.3 µM). Besides, the MIC came out at 0.8 µg/mL (≈ 2.06 µM) with Staphylococcus aureus [1] (setting [12]), 0.4 µg/mL (≈ 1.03 µM) in the assay with Staphylococcus aureus [2] (setting [12]), 0.4 µg/mL (≈ 1.03 µM) in the assay with Streptococcus pneumoniae (setting [13]) and 0.4 µg/mL (≈ 1.03 µM) in the assay on Streptococcus pyogenes [4] (setting [14]).

Turning to `CN[C@@H](C)[C@H]1CCN(c2c(F)c(N)c3c(=O)c(C(=O)O)cn(C4CC4)c3c2F)C1`, the minimal inhibitory concentration (MIC) came out at 0.4 µg/mL (≈ 0.984 µM) in the assay on Escherichia coli (setting [6]); 0.4 µg/mL (≈ 0.984 µM) in the assay with Enterobacter cloacae (setting [7]); 1.6 µg/mL (≈ 3.94 µM) in the assay with Enterococcus faecalis (setting [8]); 0.8 µg/mL (≈ 1.97 µM) in the assay on Klebsiella pneumoniae (setting [9]); 1.6 µg/mL (≈ 3.94 µM) in the assay on Providencia rettgeri (setting [10]); 3.1 µg/mL (≈ 7.63 µM) in the assay on Pseudomonas aeruginosa (setting [11]). Further, the minimal inhibitory concentration (MIC) in the assay with Staphylococcus aureus [1] (setting [12]) was determined as 0.8 µg/mL (≈ 1.97 µM); in the assay with Staphylococcus aureus [2] (setting [12]) it was 0.4 µg/mL (≈ 0.984 µM); with Streptococcus pneumoniae (setting [13]), 0.8 µg/mL (≈ 1.97 µM); in the assay on Streptococcus pyogenes [4] (setting [14]), 1.6 µg/mL (≈ 3.94 µM).

As to `CN[C@@H](C)[C@H]1CCN(c2cc3c(cc2F)c(=O)c(C(=O)O)cn3C2CC2)C1`, the minimal inhibitory concentration (MIC) in the assay on Escherichia coli (setting [6]) came out at 0.4 µg/mL (≈ 1.07 µM); in the assay on Enterobacter cloacae (setting [7]), 0.4 µg/mL (≈ 1.07 µM); in the assay on Enterococcus faecalis (setting [8]) it was 0.8 µg/mL (≈ 2.14 µM); in the assay on Klebsiella pneumoniae (setting [9]), 0.8 µg/mL (≈ 2.14 µM); in the assay on Providencia rettgeri (setting [10]) it was 3.1 µg/mL (≈ 8.3 µM); in the assay on Pseudomonas aeruginosa (setting [11]), 6.3 µg/mL (≈ 16.9 µM). Besides, the MIC in the assay with Staphylococcus aureus [1] (setting [12]) turned out to be 1.6 µg/mL (≈ 4.28 µM); in the assay on Staphylococcus aureus [2] (setting [12]), 0.2 µg/mL (≈ 0.536 µM); with Streptococcus pneumoniae (setting [13]), 0.4 µg/mL (≈ 1.07 µM); with Streptococcus pyogenes [4] (setting [14]) it was 0.4 µg/mL (≈ 1.07 µM).

In the case of `CCN[C@H](C)[C@@H]1CCN(c2c(F)cc3c(=O)c(C(=O)O)cn(C4CC4)c3c2OC)C1`, the MIC was 0.2 µg/mL (≈ 0.479 µM) in the assay on Escherichia coli (setting [6]); 0.2 µg/mL (≈ 0.479 µM) with Enterobacter cloacae (setting [7]); 0.013 µg/mL (≈ 0.0311 µM) in the assay on Enterococcus faecalis (setting [8]); 0.4 µg/mL (≈ 0.958 µM) in the assay on Klebsiella pneumoniae (setting [9]); 0.8 µg/mL (≈ 1.92 µM) with Providencia rettgeri (setting [10]); 3.1 µg/mL (≈ 7.43 µM) in the assay on Pseudomonas aeruginosa (setting [11]). The MIC in the assay with Staphylococcus aureus [1] (setting [12]) worked out at 0.013 µg/mL (≈ 0.0311 µM); with Staphylococcus aureus [2] (setting [12]), 0.003 µg/mL (≈ 0.00719 µM); with Streptococcus pneumoniae (setting [13]), 0.003 µg/mL (≈ 0.00719 µM); with Streptococcus pyogenes [4] (setting [14]) it was 0.003 µg/mL (≈ 0.00719 µM). For the same compound, the ED50 in the assay on Streptococcus pyogenes [5] was 3 mg/kg.

On to `CCN[C@H](C)[C@H]1CCN(c2cc3c(cc2F)c(=O)c(C(=O)O)cn3C2CC2)C1` (mixture of isomers; form 1), for which the minimum inhibitory concentration (MIC) against Escherichia coli worked out at 0.4 µg/mL; with Enterobacter cloacae it was 0.4 µg/mL; with Enterococcus faecalis, 0.4 µg/mL; in the assay with Klebsiella pneumoniae, 0.8 µg/mL; in the assay with Providencia rettgeri, 1.6 µg/mL; in the assay on Pseudomonas aeruginosa, 6.3 µg/mL. In addition, the MIC in the assay with Staphylococcus aureus [1] was 0.4 µg/mL; with Staphylococcus aureus [2], 0.2 µg/mL; against Streptococcus pneumoniae it was 0.2 µg/mL; against Streptococcus pyogenes [4], 0.2 µg/mL.

For `CCN[C@H](C)[C@@H]1CCN(c2cc3c(cc2F)c(=O)c(C(=O)O)cn3C2CC2)C1`, the MIC in the assay with Escherichia coli (setting [6]) turned out to be 0.2 µg/mL (≈ 0.516 µM); in the assay on Enterobacter cloacae (setting [7]), 0.2 µg/mL (≈ 0.516 µM); in the assay with Enterococcus faecalis (setting [8]) it was 0.1 µg/mL (≈ 0.258 µM); in the assay with Klebsiella pneumoniae (setting [9]), 0.4 µg/mL (≈ 1.03 µM); with Providencia rettgeri (setting [10]), 0.8 µg/mL (≈ 2.06 µM); in the assay with Pseudomonas aeruginosa (setting [11]) it was 6.3 µg/mL (≈ 16.3 µM). Besides, the MIC in the assay on Staphylococcus aureus [1] (setting [12]) was found to be 0.1 µg/mL (≈ 0.258 µM); in the assay with Staphylococcus aureus [2] (setting [12]), 0.025 µg/mL (≈ 0.0645 µM); in the assay on Streptococcus pneumoniae (setting [13]), 0.05 µg/mL (≈ 0.129 µM); in the assay on Streptococcus pyogenes [4] (setting [14]), 0.05 µg/mL (≈ 0.129 µM).

Regarding `C[C@@H](N)[C@@H]1CCN(c2nc3c(cc2F)c(=O)c(C(=O)O)cn3-c2ccc(F)cc2F)C1`, the minimum inhibitory concentration (MIC) in the assay with Escherichia coli (setting [6]) turned out to be 0.1 µg/mL (≈ 0.231 µM); in the assay on Enterobacter cloacae (setting [7]), 0.1 µg/mL (≈ 0.231 µM); with Enterococcus faecalis (setting [8]) it was 0.1 µg/mL (≈ 0.231 µM); with Klebsiella pneumoniae (setting [9]) it was 0.2 µg/mL (≈ 0.463 µM); in the assay with Providencia rettgeri (setting [10]), 0.4 µg/mL (≈ 0.925 µM); with Pseudomonas aeruginosa (setting [11]) it was 1.6 µg/mL (≈ 3.7 µM). For the same compound, the MIC in the assay with Staphylococcus aureus [1] (setting [12]) was 0.1 µg/mL (≈ 0.231 µM); in the assay on Staphylococcus aureus [2] (setting [12]) it was 0.025 µg/mL (≈ 0.0578 µM); in the assay on Streptococcus pneumoniae (setting [13]), 0.1 µg/mL (≈ 0.231 µM); in the assay with Streptococcus pyogenes [4] (setting [14]) it was 0.05 µg/mL (≈ 0.116 µM).
